Active and inactive are the calls of the source. No cut-off for these calls is given here.
Assays:
[1] = test system: Mus musculus; test: Toxicity in C57BL/6J mouse assessed as body weight at 300 mg/kg, po bid for 12 to 13 days measured on day 10 (reference value: 23.2 +/-0.4 gms); type: organism-based; set-up: dose 300 mg/kg, route oral; conditions: in vivo
[2] = test system: Mus musculus; test: Antidiabetic activity in db/db mouse assessed as fasting plasma glucose level at 300 mg/kg, po bid for 12 to 13 days measured on day 12 to 13 (reference value: 106 +/-6 mg/dl); type: functional
[3] = test system: Mus musculus; test: Toxicity in C57BL/6J mouse assessed as serum insulin level at 300 mg/kg, po bid for 12 to 13 days measured on day 15 (reference value: 0.25 +/-0.11 ng/ml); type: organism-based; set-up: dose 300 mg/kg, route oral; conditions: in vivo
[4] = test system: Mus musculus; test: Toxicity in C57BL/6J mouse assessed as food intake at 300 mg/kg, po bid for 12 to 13 days measured on day 10 (reference value: 3.72 +/-0.23 gms/day); type: organism-based; set-up: dose 300 mg/kg, route oral; conditions: in vivo
[5] = test system: Mus musculus; test: Antidiabetic activity in db/db mouse assessed as serum insulin level at 300 mg/kg, po bid for 12 to 13 days measured on day 12 to 13 (reference value: 7.30 +/-1.10 ng/ml); type: functional
[6] = test system: Mus musculus; test: Toxicity in db/db mouse assessed as food intake at 300 mg/kg, po bid for 12 to 13 days measured on day 10 (reference value: 6.06 +/-0.36 gms/day); type: organism-based; set-up: dose 300 mg/kg, route oral; conditions: in vivo
[7] = target: T1, Phosphatidylinositol 3,4,5-trisphosphate 5-phosphatase 2 (Mus musculus) (UniProt Q6P549); test: Inhibition of SHIP2 in TNF alpha-treated mouse 3T3L1 cells assessed as potentiation of insulin-stimulated Akt phosphorylation at Thr308 at 10 uM treated for 15 mins after TNF alpha challenge for 16 hrs and prior to insulin stimulation measured after 2 hrs by Western blot analysis relative to untreated control; type: cell-based; conditions: 3T3-L1
T1 sequence (whole entry): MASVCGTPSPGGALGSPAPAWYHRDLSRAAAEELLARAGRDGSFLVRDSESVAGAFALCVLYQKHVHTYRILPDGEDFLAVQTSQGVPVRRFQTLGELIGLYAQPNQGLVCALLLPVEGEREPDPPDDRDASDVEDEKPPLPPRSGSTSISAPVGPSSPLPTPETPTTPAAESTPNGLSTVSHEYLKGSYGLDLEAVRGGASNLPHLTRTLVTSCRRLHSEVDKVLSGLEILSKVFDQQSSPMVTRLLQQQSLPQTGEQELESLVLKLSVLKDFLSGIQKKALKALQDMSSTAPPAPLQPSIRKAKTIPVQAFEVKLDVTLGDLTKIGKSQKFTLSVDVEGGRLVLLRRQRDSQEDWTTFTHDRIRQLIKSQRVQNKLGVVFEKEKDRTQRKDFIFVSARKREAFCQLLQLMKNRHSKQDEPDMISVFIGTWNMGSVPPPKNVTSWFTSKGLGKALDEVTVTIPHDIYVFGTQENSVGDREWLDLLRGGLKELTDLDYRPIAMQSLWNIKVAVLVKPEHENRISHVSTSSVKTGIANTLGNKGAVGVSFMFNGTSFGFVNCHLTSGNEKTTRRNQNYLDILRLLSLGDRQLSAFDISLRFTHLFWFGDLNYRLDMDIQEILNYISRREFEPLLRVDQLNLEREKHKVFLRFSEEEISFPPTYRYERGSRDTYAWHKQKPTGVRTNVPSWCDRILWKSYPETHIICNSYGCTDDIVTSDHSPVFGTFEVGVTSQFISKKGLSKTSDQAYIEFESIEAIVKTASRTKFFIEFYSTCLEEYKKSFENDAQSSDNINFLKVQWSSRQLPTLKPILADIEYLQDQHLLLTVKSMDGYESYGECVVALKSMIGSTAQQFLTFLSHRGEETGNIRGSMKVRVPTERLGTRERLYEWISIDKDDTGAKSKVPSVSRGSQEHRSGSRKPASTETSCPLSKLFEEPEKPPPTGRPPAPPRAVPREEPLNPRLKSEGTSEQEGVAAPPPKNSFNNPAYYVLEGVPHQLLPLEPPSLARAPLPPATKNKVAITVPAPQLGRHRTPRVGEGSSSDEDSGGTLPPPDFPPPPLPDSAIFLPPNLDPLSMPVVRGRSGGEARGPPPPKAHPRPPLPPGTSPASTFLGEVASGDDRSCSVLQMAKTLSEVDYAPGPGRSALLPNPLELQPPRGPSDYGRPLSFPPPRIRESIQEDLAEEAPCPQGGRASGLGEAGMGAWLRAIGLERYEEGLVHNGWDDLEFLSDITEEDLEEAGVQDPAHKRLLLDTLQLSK
Outline: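 3T3-L1 fibroblasts differentiated into adipocytes, then serum-starved 16 h with TNFα 20 ng/mL. Treated with compound 10 µM or 0.1% DMSO for 15 min, then stimulated with 17 nM insulin at 37 °C for 2 h. Cells lysed on ice at pH 7.5 and Thr308 phospho-Akt measured by western blot. Results given as fold change versus TNFα+insulin control. Mean ± SE.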

[8] = test system: Mus musculus; test: Antidiabetic activity in db/db mouse assessed as decrease in HOMA-R index of insulin resistance at 300 mg/kg, po bid for 12 to 13 days; type: functional, organism-based; set-up: dose 300 mg/kg
[9] = test system: Mus musculus; test: Toxicity in C57BL/6J mouse assessed as epididymal white adipose tissue weight at 300 mg/kg, po bid for 12 to 13 days measured on day 15 (reference value: 0.03 +/-0.0 gms); type: organism-based; set-up: dose 300 mg/kg, route oral; conditions: in vivo
[10] = test system: Mus musculus; test: Toxicity in C57BL/6J mouse assessed as liver weight at 300 mg/kg, po bid for 12 to 13 days measured on day 15 (reference value: 0.74 +/-0.03 gms); type: organism-based; set-up: dose 300 mg/kg, route oral; conditions: in vivo
[11] = test system: Mus musculus; test: Antidiabetic activity in db/db mouse assessed as decrease in glucose intolerance at 300 mg/kg, po bid for 10 days by glucose tolerance test; type: functional, organism-based; set-up: dose 300 mg/kg
Outline: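 Male mice, 8 weeks old, dosed orally twice daily with 300 mg/kg in 0.5% methylcellulose, or vehicle, for 13 days (C57BL/6J) or 10 days (db/db). After a 6 h fast, glucose 2 g/kg given ip. Tail-vein blood sampled at set times and plasma glucose measured by glucometer. AUC calculated. Mean ± SE, n=5-8; ANOVA with Bonferroni test versus vehicle.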

[12] = test system: Mus musculus; test: Decrease in glucose-6-phosphatase gene expression in db/db mouse liver at 300 mg/kg, po bid for 12 to 13 days by real time RT-PCR analysis; type: functional, organism-based; set-up: dose 300 mg/kg
Outline: (§1)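 db/db mice dosed orally twice daily with 300 mg/kg or vehicle for 12-13 days, then fasted overnight and liver removed. Gluconeogenic gene mRNA measured by SYBR-green real-time PCR and expressed as fold change versus vehicle. Mean ± SE, n=7-8; ANOVA with Bonferroni test.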

[13] = test system: Mus musculus; test: Decrease in PEPCK gene expression in db/db mouse liver at 300 mg/kg, po bid for 12 to 13 days by real time RT-PCR analysis; type: functional, organism-based; set-up: dose 300 mg/kg; outline: as §1
[14] = test system: Mus musculus; test: Toxicity in db/db mouse assessed as body weight at 300 mg/kg, po bid for 12 to 13 days measured on day 10 (reference value: 39.2 +/-0.6 gms); type: organism-based; set-up: dose 300 mg/kg, route oral; conditions: in vivo
[15] = test system: Mus musculus; test: Toxicity in db/db mouse assessed as epididymal white adipose tissue weight at 300 mg/kg, po bid for 12 to 13 days measured on day 12 to 13 (reference value: 1.82 +/-0.1 gms); type: organism-based; set-up: dose 300 mg/kg, route oral; conditions: in vivo

With C[C@H](NC(=O)c1sccc1OCc1ccc(Cl)cc1)c1ccccc1 as the compound, how does the Activity [1] read?
Its Activity is 23 g.

And the Activity [2]?
The Activity was 77 mg/dL.

What about the Activity [3] of the same compound?
Its Activity is 0.1 ng/mL.

And the Activity [4]?
The Activity was 4.1 g/day.

What about the Activity [5] of the same compound?
The Activity was 9.95 ng/mL.

What about the Activity [6] of the same compound?
The Activity was 6.5 g/day.

And the fold change (FC) [7]?
Its fold change (FC) is 1.2.

What about the inhibition [8] of the same compound?
The inhibition was “Active”.

And the Activity [9]?
Its Activity is 0.02 g.

What about the Activity [10] of the same compound?
Its Activity is 0.73 g.

And the inhibition [11]?
Its inhibition is “Active”.

What about the inhibition [12] of the same compound?
The inhibition was “Active”.

What about the inhibition [13] of the same compound?
The inhibition was “Active”.

What about the Activity [14] of the same compound?
The Activity was 40.1 g.

What about the Activity [15] of the same compound?
The Activity was 1.75 g.

Which results are given for O=C(Cc1c(F)cccc1F)Nc1cc(OCc2ccc(Cl)cc2)ccn1?
Activity [1]: 23.4 g; Activity [2]: 83 mg/dL; Activity [3]: 0.21 ng/mL; Activity [4]: 3.94 g/day; Activity [5]: 6.86 ng/mL; Activity [6]: 5.34 g/day; fold change (FC) [7]: 1.3; inhibition [8]: Active; Activity [9]: 0.02 g; Activity [10]: 0.86 g; inhibition [11]: Active; inhibition [12]: Active; inhibition [13]: Active; Activity [14]: 39.4 g; Activity [15]: 1.86 g
